# Source: PubChem BioAssay
# Hits are enriched below; roughly 2.4% of the tested compounds scored in any of these assays.
# 697 NFkB inh – inhibitors of the PMA/ionomycin-induced NF-kB reporter in 697 B cells; 697 B-cell NF-kB luciferase reporter, 16 h; inhibition, % at 4 µM; AID 435022; actives 0.33% (n = 330,000); in the data active means inhibition above about 35%
# NR2E3 ag-1 – agonists of human nuclear receptor NR2E3; GST-NR2E3/biotin-RetCOR TR-FRET, 1536-well; Q9Y5X4; inhibition of corepressor binding, % at 4.78 µM; actives 0.12% (n = 320,000);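 active means percent inhibition above the cutoff of mean plus 3 SD of all tested compounds, set per screening campaign, cut at about 20% in these data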
# Target sequence (Q9Y5X4 whole entry, looked up): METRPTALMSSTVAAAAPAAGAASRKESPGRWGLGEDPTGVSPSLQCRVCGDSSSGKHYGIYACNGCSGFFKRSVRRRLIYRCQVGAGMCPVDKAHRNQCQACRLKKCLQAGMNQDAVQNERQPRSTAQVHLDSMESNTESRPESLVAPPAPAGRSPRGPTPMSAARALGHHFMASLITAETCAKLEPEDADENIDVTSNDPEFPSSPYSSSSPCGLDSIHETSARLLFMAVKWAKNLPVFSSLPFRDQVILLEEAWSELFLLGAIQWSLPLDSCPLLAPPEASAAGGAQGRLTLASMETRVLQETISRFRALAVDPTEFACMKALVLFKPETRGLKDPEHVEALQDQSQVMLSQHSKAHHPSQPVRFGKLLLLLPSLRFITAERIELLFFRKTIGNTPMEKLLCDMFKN
#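 Test system: GST-NR2E3 and biotin-RetCOR proteins | Quantity: 1.35 nM GST-tagged NR2E3 final | Medium: Tris pH 7.5 | Also added: 7 nM biotin-RetCOR | Dosing: Compound at 4.8 µM, single dose | Timing: 5 h at 4 °C | Detection: Time-resolved FRET | Read-out basis: Percent inhibition | Benchmarks: Biotin wells as high control, 0.6% DMSO wells as low control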
# aDG glyco up – alpha-DG glycosylation activation | actives 0.22% (n = 360,000) | activation, % at 10 µM | AID 624168 | Pro5-aDG cells, alpha-DG glycosylation AlphaScreen (IIH6); 0% Pro5, 100% B10-LARGE cell signal;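 active means activation of at least 8% versus controls, or a plate z-score of at least 8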;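 further: Pro5 are CHO cells carrying HIG-tagged alpha-DG that lacks glycosylation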
# NR2E3 ag-2 – activates human NR2E3 receptor | actives 0.35% (n = 360,000) | CHO-S Gal4-NCOR/VP16-NR2E3 two-hybrid, luciferase | inhibition of corepressor binding, % at 3.98 µM | Q9Y5X4;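 active means inhibition above the mean of all tested compounds plus 3 SD, cut at about 70% in these data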;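 further: higher means lower luciferase signal from less NR2E3 corepressor binding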
# MPTP inh – blocks calcium-induced mitochondrial swelling; inhibition, % at 10 µM; actives 1.4% (n = 360,000); isolated mouse mitochondria, Ca2+ swelling absorbance, 30 min;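 active means inhibition of 50% or more, scaled per plate between neutral and stimulator controls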
# Jurkat NFkB inh – inhibitors of the PMA/ionomycin-induced NF-kB reporter in Jurkat cells; actives 0.53% (n = 330,000); PMA/ionomycin-induced NF-kB luciferase reporter, luminescence; inhibition, % at 4 µM; in the data active means inhibition above about 50%
# Rh123 counter – membrane potential counter-screen of mitochondrial pore inhibitors; actives 78% (n = 5,000); inhibition, % at 10 µM; AID 624504; isolated mitochondria, Rhodamine 123 fluorescence; shares compounds with MPTP inh; in the data active means inhibition above about 22%
# MPTP swell DR – dose response confirmation of mitochondrial permeability transition pore inhibitors; IC50, µM; shares compounds with MPTP inh; isolated mitochondria swelling, absorbance; actives 58% (n = 780); in the data active means IC50 below about 20 µM
# MPTP cs DR – counter-screen for mitochondrial permeability transition pore inhibitors, dose response; shares compounds with MPTP inh; isolated mitochondria counterscreen, fluorescence read-out; IC50, µM; actives 49% (n = 780); AID 651564; in the data active means IC50 below about 80 µM
# Numbers stand for hits; 0 = inactive; - = no result given.
SMILES,697 NFkB inh,NR2E3 ag-1,aDG glyco up,NR2E3 ag-2,MPTP inh,Jurkat NFkB inh,Rh123 counter,others
CCn1c(C)nc([N+](=O)[O-])c1Sc1ccc(F)cc1,0,0,0,0,76.6,0,0,MPTP swell DR=0;MPTP cs DR=0
Cc1cc(Cl)ccc1NC(=S)Nc1cccnc1,0,0,0,0,0,0,-,
CCc1ccc(OCC(=O)Nc2ccncc2)c(Br)c1,0,0,0,0,79,0,80,
CC1(C(=O)OCC(=O)Nc2cc(S(=O)(=O)N3CCOCC3)ccc2Cl)CC1(Cl)Cl (stereo unspecified),-,-,0,0,0,-,-,
CCCCCCC#Cc1cncc(C(=O)NNC(=O)Nc2cc(Cl)cc(Cl)c2)c1,0,0,0,0,55,0,55,
O=C(Cc1ccccc1)c1ccccc1C(=O)N1CCCCC1,0,0,0,0,0,0,-,
O=C(CCSc1ccccc1)NNC(=O)c1ccccc1F,0,0,0,0,0,0,-,
Cc1cccc(Cn2nnc3ccccc32)c1O,0,0,0,0,0,0,-,
Cc1ccc(NC(=O)c2cc(S(=O)(=O)NCCc3ccccc3)ccc2F)cc1Cl,0,0,0,0,56,0,71,
CCc1ccc(Nc2cc(C(=O)NCCCN3CCOCC3)c3ccccc3n2)cc1,0,0,0,0,52,0,0,MPTP swell DR=0;MPTP cs DR=0
Cc1ccc(NC(=S)NCCSc2ccc(Cl)cc2)cc1,0,0,0,0,100,0,99,
CC(C)C1Cc2c(sc3[nH]c(=S)n(Cc4ccccc4)c(=O)c23)CO1 (stereo unspecified),0,0,0,0,81,0,26,
COc1ccc(-c2noc(-c3ccccc3-c3ccccc3)n2)cc1,0,0,0,0,0,0,-,
CCOC(=O)c1sc(NC(=O)c2ccncc2)c(C#N)c1C,0,0,0,0,97,0,87,
CCCCCc1cc(O)c2c(C)cc(=O)oc2c1,0,0,0,0,86.2,0,79.4,
C=CCn1c(=N)n(CC(=O)OC)c2ccccc21,0,0,0,0,0,0,-,
O=C(NC1=NCCS1)C1CC(=O)N(c2ccc(Cl)cc2)C1 (stereo unspecified),0,0,0,0,0,0,-,
COc1cc(C(=O)Nc2ccc(S(=O)(=O)N3CCc4ccccc43)cc2)cc(OC)c1OC,0,0,0,0,0,0,-,
CC1(c2ccccc2)CC(C)(C)N2C(=O)/C(=C3\SC(=S)NC3=O)c3cccc1c32 (stereo unspecified),-,0,0,0,102,-,63,
CCOC(=O)C1CCN(C(=O)c2cccnc2Oc2ccccc2)CC1,0,0,0,0,0,0,-,
C[C@H]1CN([C@@H](C)CO)C(=O)CCCn2nncc2CO[C@H]1CN(C)S(=O)(=O)c1ccc(F)cc1,-,-,0,0,0,-,-,
CCN1CC2=C(OC(N)=C(C#N)C2c2cccs2)/C(=C\c2cccs2)C1 (stereo unspecified),0,0,0,0,0,0,-,
CCOc1ccc(NS(=O)(=O)c2ccc3c(c2)N(C(C)=O)CC3)cc1,0,0,0,0,0,0,-,
Cc1ccc(S(=O)(=O)N(C)C)cc1NC(=S)NC(C)CCCC(C)C (stereo unspecified),0,0,0,0,96,0,92,
COc1cc(CNc2ncnc3c2[nH]c2ccc(C)cc23)cc(OC)c1,0,0,0,0,86,0,83,
SMILES,697 NFkB inh,NR2E3 ag-1,aDG glyco up,NR2E3 ag-2,MPTP inh,Jurkat NFkB inh,Rh123 counter,others
COc1ccc(NC(=O)CC2(CC(=O)O)CCCC2)cc1,0,0,0,0,0,0,-,
Cc1ccc(CNc2nc(NC(C)C)nc3ccsc23)c(C)c1,-,-,0,0,0,-,-,
Cc1cc(OCC(=O)Nc2ccncc2)c(C)cc1Br,0,0,0,0,98,0,84,
O=C(NCC1CCCN1S(=O)(=O)c1cccs1)c1cccc([N+](=O)[O-])c1 (stereo unspecified),0,0,0,0,0,0,-,
COc1cccc(C(C)(O)c2nc(-c3ccc(F)cc3OC)cs2)c1 (stereo unspecified),-,-,0,0,0,-,-,
Cc1ccc(S(=O)(=O)N(C)C)cc1NC(=S)NC(C)CCC(C)C (stereo unspecified),0,0,0,0,57,0,73,
CCC(C)(C)NC(=O)CN(C(=O)CCC(=O)Nc1nccs1)c1cccc(C)c1C,0,0,0,0,0,0,-,
Oc1ccc(C=NNc2nc3ccccc3s2)c(O)c1,-,-,0,0,0,-,-,
CCOc1cc(CNCc2ccncc2)cc(Br)c1OCc1ccc(F)cc1,0,0,0,0,97.9,0,0,MPTP swell DR=8.41;MPTP cs DR=25.7
CCCCn1c(=N)n(CC(O)COc2ccccc2)c2ccccc21 (stereo unspecified),0,0,0,0,76,0,0,MPTP swell DR=13;MPTP cs DR=36
Cn1c2ccccc2c(=O)c2c(=O)n(C3CCCCCC3)c(C3CCCCC3)nc21,-,-,0,0,88,-,0,
CCCOc1ccc(C(=O)OCC(=O)NCCc2ccc(OCC)c(OCC)c2)cc1OC,0,0,0,0,0,0,-,
COc1cccc(C2=NOC(C(=O)NCc3ccc(F)cc3)C2)c1 (stereo unspecified),0,0,0,0,0,0,-,
Oc1ccc(Cl)cc1-c1cc(C(F)(F)C(F)F)nc(-c2ccccc2)n1,0,0,0,0,90.2,0,0,MPTP swell DR=8.06;MPTP cs DR=<2.5
CCC(C)NS(=O)(=O)c1ccc(S(=O)(=O)N2CC=C(c3ccc(F)cc3)CC2)cc1 (stereo unspecified),0,0,0,0,66,0,56,
CCc1ccc(/C=C2/SC(=S)N(CCC(=O)NCCCN3CCOCC3)C2=O)cc1,0,0,0,0,0,0,-,
COc1ccc(CCc2nnc(CCC(=O)N(C)Cc3ccnc4ccccc34)o2)cc1,0,0,0,0,79,0,30,
CN(C(=O)Nc1cccc(C(F)(F)F)c1)C1CCCCC1,0,0,0,0,0,0,-,
COc1ccc(C(=O)Nc2ccc3c(c2)C(=O)c2ccccc2C3=O)cc1OC,0,0,0,0,0,0,-,
CCOc1ccc(NC(=O)Nc2cc(OCC(F)(F)F)cc(OCC(F)(F)F)c2)cc1,0,0,0,0,80.4,0,70.5,
CC(C)(C)c1ccc(C(=O)CC(=O)c2cc(Cl)ccc2O)cc1,0,0,0,0,0,0,-,
O=C(NCc1ccc(F)cc1)Nc1cccc([N+](=O)[O-])c1,0,0,0,0,62.5,0,94.1,
